Screening results (PubChem)
A selection: hits, their analogues and other compounds. The true share with any hit is near 4.2%.
TAAR1 antag – human TAAR1 antagonists, primary screen, Fluo-8 calcium fluorescence, CHO RD-HGA16 cells | Trace amine-associated receptor 1 (Homo sapiens), Q96RJ0 | antagonist | inhibition, % at 3 µM | 1.5% of 360,000 active | AID 624466, 2012;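 active = inhibition above a per-plate cutoff, the mean inhibition of test compounds on that plate plus 3 SD, cut at about 49% in these data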
Target sequence (Q96RJ0 whole entry, looked up): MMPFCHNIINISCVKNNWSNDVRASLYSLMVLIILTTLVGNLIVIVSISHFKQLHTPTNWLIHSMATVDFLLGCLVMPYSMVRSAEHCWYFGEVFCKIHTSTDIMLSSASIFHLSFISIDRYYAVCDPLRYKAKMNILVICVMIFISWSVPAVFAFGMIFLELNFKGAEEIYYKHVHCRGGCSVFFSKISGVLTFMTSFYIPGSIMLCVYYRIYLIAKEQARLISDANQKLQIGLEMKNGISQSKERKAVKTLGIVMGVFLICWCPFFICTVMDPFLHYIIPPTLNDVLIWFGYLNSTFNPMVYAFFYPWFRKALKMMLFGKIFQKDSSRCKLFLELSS
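Test system: RD-HGA16 CHO cells with stable hTAAR1 and Gα16 / Probe or stimulus: EC80 β-phenethylamine stimulus / Times: seeding 17-24 h prior, 75-min 37 °C, 30-min RT dye loading / Detection: Fluo-8 calcium-sensitive fluorescence / Read-out basis: % inhibition scaled between DMSO and EC80 PEA controls / Repeats: singlicate, one well per test compound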
CHO parental Ca – ATP-evoked calcium signal inhibitors, parental CHO, primary screen, counter-screen for OX1R antagonist project, cell-based, fluorescence, Fluo-8 calcium dye; parental CHO-K1, ATP-induced calcium, Fluo-8 fluorescence; inhibition, % at 5.6 µM; 0.63% of 330,000 active; AID 463079, 2010;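 active = inhibition above that plate's mean sample inhibition plus 3 SD, cut at about 26% in these data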
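material = parental CHO cells | also added = ATP as calcium-mobilizing challenge | dosing = single point at 5.6 µM | detection = intracellular calcium via Fluo-8 no-wash fluorescent dye | read-out = % inhibition | benchmarks = low control ATP plus DMSO, high control DMSO only | repeats = one well per compound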
OX1R antag-1 – OX1R (HCRTR1) antagonists, primary screen, fluorescence, CHO/OX1R cells, Fluo-8 calcium, orexin A. Orexin/Hypocretin receptor type 1 (Homo sapiens), O43613. Fluo-8 calcium fluorescence. inhibition, % at 5 µM. 0.43% of 330,000 active. AID 434989, 2010;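 active = inhibition above its plate's threshold, mean inhibition of all tested compounds on the plate plus 3 SD, cut at about 37% in these data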
GalR3 antagonist – GalR3 antagonists in HEK293 cells, primary screen, cell-based, fluorescence readout. HEK293 GalR3-CNG cAMP membrane potential fluorescence; galR3 body fused to GalR1 C-terminus. inhibition, % at 3 µM. 0.44% of 360,000 active. AID 651719, 2012;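 active = inhibition above the screen-wide average plus 3 SD, cut at about 13% in these data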;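 note: forskolin and galanin both at EC90 stimulate the cells; cAMP rise reported by CNG channel membrane potential dye signal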
OX1R antag-2 – antagonists of human orexin 1 receptor (OX1R). Orexin/Hypocretin receptor type 1 (Homo sapiens), O43613. OX1R-expressing cells, FRET antagonist read-out. inhibition, % at 6.6 µM. 1.8% of 330,000 active; in the data active = inhibition mostly above about 38%, no sharp cut-off; inactive = mostly below about 40%
TAAR1 ag – human TAAR1 agonists, primary screen, Fluo-8 calcium fluorescence, CHO RD-HGA16 cells. activation, % at 3 µM. Trace amine-associated receptor 1 (Homo sapiens), Q96RJ0. 0.99% of 360,000 active. vehicle wells 0%, saturating PEA agonist 100%;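 active = activation above the mean activation of all test compounds in the run plus 3 SD, cut at about 38% in these data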
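test system = CHO RD-HGA16 cells carrying human TAAR1 plus Gα16 | schedule = 17-24 h seeding, 75 min 37 °C dye, 30 min RT | compound dosing = 3 µM single concentration | control set = DMSO and PEA EC100 | replicates = n 1 | signal = Fluo-8 fluorescence, 5 s baseline then 140 s kinetic read | measure = percent activation vs PEA EC100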
GalR3 antag conf – GalR3 antagonist hit confirmation, cell-based, fluorescence, triplicate; shares compounds with GalR3 antagonist; HEK293 GalR3 CNG cAMP biosensor, membrane potential fluorescence; galR3 fused to GalR1 carboxy tail; challenged with forskolin and galanin at EC90; inhibition, % at 3 µM; 59% of 1,600 active; AID 652245, 2013;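 active = inhibition above the primary screen's cutoff, the mean inhibition of all screened compounds plus 3 SD, cut at about 13% in these data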
CNG parental – nonspecific cAMP agonists in parental HEK-CNG cells, counter-screen for GalR3 antagonist project, cell-based, fluorescence, high throughput | shares compounds with GalR3 antagonist | HEK293-CNG parental cells, cAMP membrane potential fluorescence; normalised: DMSO wells 0%, forskolin wells 100% | activation, % at 3 µM | 10% of 1,600 active | AID 652268, 2013; in the data active = activation above about 1.3%
Each line names hits and unclear results; the compound was inactive in the other large screens (follow-up assays come after a bar, where shown).

COc1ccc2oc(C)c(C(=O)Cn3ccnc3)c2c1	GalR3 antagonist 15 | GalR3 antag conf inactive | CNG parental inactive
Oc1cccc(Oc2ncc(C(F)(F)F)cc2Cl)c1	GalR3 antagonist 13 | GalR3 antag conf inactive | CNG parental inactive
COc1cc2c(cc1OC)-c1cc(NC3CCCCCCC3)nc(=O)n1CC2	GalR3 antagonist 47 | GalR3 antag conf 57 | CNG parental 1.4
COc1ccc(C(=O)N/C(=C\c2ccc(OC)c(OC)c2)C(=O)N2CCCCC2)cc1	none
Cc1cc(S(=O)(=O)NCc2ccncc2)c(C)cc1Br	CHO parental Ca 46, GalR3 antagonist 104 | GalR3 antag conf 111 | CNG parental inactive
CCOC(=O)Cc1csc(NC(=O)c2cc(=O)c3ccccc3o2)n1	GalR3 antagonist 92 | GalR3 antag conf 90 | CNG parental inactive
N#Cc1cc(F)cc(OCCCN2CCC(C(O)(c3ccccc3)c3ccccc3)CC2)c1	none (no result: CHO parental Ca, OX1R antag-1, OX1R antag-2)
COc1ccc(C(=S)N2CCCCCC2)cc1	GalR3 antagonist 13 | GalR3 antag conf inactive | CNG parental inactive
CCc1cc(C(=O)NC2CCCc3c2cnn3-c2cccc(C)c2C)n(C)n1 (stereo not drawn)	CHO parental Ca 62.4, GalR3 antagonist 99.3, OX1R antag-2 60.1 | GalR3 antag conf 102.4 | CNG parental inactive
COc1ccc(/C=C/C(=O)Nc2ccccc2)cc1S(=O)(=O)N1CCOCC1	none
Cc1ccc(C2(c3ccc(C)cc3)CC2C(=O)Nc2ccc([N+](=O)[O-])cc2O)cc1 (stereo not drawn)	GalR3 antagonist 60.9 | GalR3 antag conf 21.5 | CNG parental inactive
OC(c1ccc(F)cc1)c1nc(-c2ccncc2)cs1 (stereo not drawn)	GalR3 antagonist 13 (no result: CHO parental Ca, OX1R antag-1, OX1R antag-2) | GalR3 antag conf 32 | CNG parental inactive
CCOc1ccc(/C(O)=C2/C(=O)C(=O)N(c3ncccn3)C2c2ccc(Cl)cc2)cc1 (stereo not drawn)	none
COC(=O)COc1ccc(-c2ccccc2)cc1C=O	GalR3 antagonist 16.7 | GalR3 antag conf inactive | CNG parental inactive
COc1ccc(-c2nnc3n(CCc4ccccc4)c(=O)c4ccccc4n23)c(OC)c1	none
COc1ccc2cnn(-c3ccc(OC(F)(F)Cl)cc3)c(=O)c2c1OC	none
COC(C[C@H]1O[C@H]1[C@H](O)[C@H](C)OCc1ccccc1)OC	none (no result: CHO parental Ca, OX1R antag-1, GalR3 antagonist, OX1R antag-2) | GalR3 antag conf inactive | CNG parental inactive
COc1ccc(-c2cnc3c(NC=O)cc(-c4ccccc4)cn23)cc1OC	GalR3 antagonist 44.2 (no result: CHO parental Ca, OX1R antag-1, OX1R antag-2) | GalR3 antag conf 14.8 | CNG parental inactive
CN(c1ccccc1)S(=O)(=O)c1cccc(C(=O)OCC(=O)Nc2ccc(C(N)=O)cc2)c1	none
Cc1ccc(NC(=O)Cn2c(O)c(N=NC(=O)c3ccncc3)c3ccccc32)cc1	none (no result: TAAR1 antag, GalR3 antagonist, TAAR1 ag)
CCc1c(C(=O)Nc2ccc(OC)c(Cl)c2)[nH]c(C)c1C(C)=O	CHO parental Ca 32, OX1R antag-1 50, GalR3 antagonist 28, OX1R antag-2 89 | GalR3 antag conf 13 | CNG parental inactive
O=C(Nc1cccnc1)Nc1cc(Cl)cc(Cl)c1	none
